Only some compounds are listed: those with a hit (about 1.9% of all), similar ones and a draw of the others.
TDP2 inh = TDP2 (human) inhibition, absorbance primary screen. recombinant TDP2, T5PNP hydrolysis, p-nitrophenol absorbance 415 nm. inhibition, % at 12.8 µM. 0.34% of 370,000 active;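 active = inhibition above the mean of all tested compounds plus 3 SD, set per campaign, cut at about 25% in these data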
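System: recombinant human TDP2 / Amount: 120 nM TDP2 per well / Also added: 5 mM T5PNP chromogenic substrate / Doses: 12.8 µM single point, 1% DMSO / Incubation: 2 h at 37 °C / Detection: p-Nitrophenol epi absorbance / Evaluation: % inhibition relative to enzyme-containing and enzyme-free wells / Repeats: singlicate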
LEDGF integ inh = blocks HIV-1 LEDGF/p75-dependent DNA integration. TR-FRET IN-LEDGF/p75 DNA integration, Eu/Cy5. inhibition, % at 3.7 µM. 0.64% of 370,000 active;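 active = inhibition above the screen-wide mean plus 3 SD, cut at about 13% in these data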;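 note: signal is the Cy5 over europium emission ratio at 671 and 618 nm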
UHRF1 binding = human UHRF1 methylated DNA binding inhibitors; UHRF1 binding to methylated oligo, TR-FRET; inhibition, % at 4.4 µM; 0.75% of 370,000 active; AID 687016; in the data active = inhibition above about 21%;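 note: UHRF1 SRA domain binding a hemimethylated CpG hairpin DNA probe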
Target sequence (Q96T88 whole entry, looked up, the tested form may be a part): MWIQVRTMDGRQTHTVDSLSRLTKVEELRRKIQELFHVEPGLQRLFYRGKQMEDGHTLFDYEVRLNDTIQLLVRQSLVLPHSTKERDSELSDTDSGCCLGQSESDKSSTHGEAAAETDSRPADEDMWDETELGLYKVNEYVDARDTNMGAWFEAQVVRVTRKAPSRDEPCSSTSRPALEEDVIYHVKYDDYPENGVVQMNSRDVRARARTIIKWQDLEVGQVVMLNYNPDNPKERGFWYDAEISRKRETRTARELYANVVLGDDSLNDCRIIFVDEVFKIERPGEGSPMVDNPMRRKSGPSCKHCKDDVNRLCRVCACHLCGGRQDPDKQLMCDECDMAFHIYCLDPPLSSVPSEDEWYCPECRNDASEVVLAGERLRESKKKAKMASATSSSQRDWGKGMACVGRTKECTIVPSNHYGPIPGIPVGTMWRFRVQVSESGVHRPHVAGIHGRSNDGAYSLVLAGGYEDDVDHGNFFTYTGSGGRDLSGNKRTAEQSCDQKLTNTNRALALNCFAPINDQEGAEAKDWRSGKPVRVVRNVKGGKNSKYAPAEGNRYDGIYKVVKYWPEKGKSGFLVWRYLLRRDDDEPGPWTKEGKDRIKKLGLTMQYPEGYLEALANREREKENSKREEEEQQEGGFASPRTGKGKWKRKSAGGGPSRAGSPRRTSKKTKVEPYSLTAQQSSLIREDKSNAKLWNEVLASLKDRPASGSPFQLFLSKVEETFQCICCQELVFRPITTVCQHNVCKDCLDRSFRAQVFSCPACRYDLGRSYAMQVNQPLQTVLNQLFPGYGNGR
Rin1 Abl inh = blocks binding of human Rin1 to Abl; 0.4% of 360,000 active; inhibition, % at 7.35 µM; TR-FRET Rin1/Abl binding, biochemical; P00519+Q13671; in the data active = inhibition above about 5%, passing the limit was not always enough
MBD2 inh = inhibitors of human MBD2 binding to methylated oligonucleotide. TR-FRET. inhibition, % at 4.4 µM. 0.31% of 370,000 active. AID 686964; in the data active = inhibition above about 13%
Rin1 Abl conf = Rin1-Abl interaction inhibition confirmation. inhibition, % at 7.35 µM. TR-FRET Rin1-Abl binding, purified proteins. shares compounds with Rin1 Abl inh. 49% of 1,300 active
GFP quencher = GFP fluorescence interference artifact; shares compounds with Rin1 Abl inh; inhibitors/quenchers counterscreen; inhibition, % at 6.75 µM; 8.5% of 1,300 active;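 note: ABL1-eGFP fusion protein alone without its partner RIN1-SBP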
GFP quench dose = quenches GFP in dose response, Rin1-Abl counter-screen. IC50, µM. GFP fluorescence interference/quenching counterscreen. AID 602182. 230 tested, under 10 active. shares compounds with Rin1 Abl inh; call rule not given here;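 note: ABL1-eGFP fusion protein alone without its RIN1 binding partner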
UHRF1 ctr MBD2 = counter-screen for MBD2 inhibitors: human UHRF1 methylated DNA binding inhibitors; UHRF1 binding to methylated oligonucleotide, TR-FRET; shares compounds with MBD2 inh; inhibition, % at 4.4 µM; AID 720530; 25% of 1,000 active; in the data active = inhibition above about 21%;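 note: UHRF1 SRA domain binding a labeled hemimethylated CpG hairpin DNA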
MBD2 DBD conf = confirmation of human MBD2-DBD methylated oligonucleotide binding inhibitors; 26% of 1,000 active; TR-FRET MBD2-DBD binding to methylated oligonucleotide; inhibition, % at 4.4 µM; shares compounds with MBD2 inh; in the data active = inhibition above about 14%
TDP2 inh conf = human TDP2 inhibition, confirmation; shares compounds with TDP2 inh; recombinant human TDP2, absorbance read-out; inhibition, % at 12.8 µM; 22% of 1,100 active; in the data active = inhibition above about 25%
IN multimer up = HIV-1 integrase multimerization activation, counter-screen; TR-FRET HIV-1 integrase multimerization, biochemical; activation, % at 7.7 µM; 17% of 2,000 active; shares compounds with LEDGF integ inh; in the data active = activation above about 8.9%
TR-FRET interf = optically interferes with TR-FRET readout in LEDGF counter-screen | TR-FRET optical interference counterscreen, HIV-1 IN multimerization | AID 1053135 | inhibition, % at 7.7 µM | 2,000 tested, under 10 active | shares compounds with LEDGF integ inh;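 active = inhibition above the mean over all tested compounds plus 3 SD, which no compound reached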
IN-LEDGF confirm = LEDGF/p75-dependent HIV-1 integration inhibition, confirmation; shares compounds with LEDGF integ inh; TR-FRET LEDGF/p75-dependent HIV-1 integration, biochemical; inhibition, % at 3.7 µM; 36% of 2,000 active; AID 1053136; in the data active = inhibition above about 14%
Of the large screens only hits and unclear results are named; the others gave an inactive call (follow-up assays come after a bar, where shown). Cut-off read from the data, not from the text of the source, unless noted: active = inhibition above about 6.5%; inactive = the rest.

O=S(=O)(Nc1cc2nc3ccccc3nc2n1Cc1ccccc1)c1ccc(Cl)cc1	TDP2 inh 107, LEDGF integ inh 24, Rin1 Abl inh 30, MBD2 inh 16 | Rin1 Abl conf 28 | GFP quencher inactive | GFP quench dose inactive | UHRF1 ctr MBD2 inactive | MBD2 DBD conf 18 | TDP2 inh conf 93 | IN multimer up inactive | TR-FRET interf inactive | IN-LEDGF confirm 73
N#C/C(=C\c1cc(O)c(O)c(O)c1)C(N)=O	LEDGF integ inh 68, UHRF1 binding 47, Rin1 Abl inh 49, MBD2 inh 32 | Rin1 Abl conf 49 | GFP quencher 20 | UHRF1 ctr MBD2 inactive | MBD2 DBD conf inactive | IN multimer up 31 | TR-FRET interf inactive | IN-LEDGF confirm 31
Cc1nnc(N/N=C/c2ccc(Br)cc2)n1N	TDP2 inh 73.6, LEDGF integ inh 46.6, Rin1 Abl inh 6.7 | Rin1 Abl conf inactive | GFP quencher inactive | TDP2 inh conf inactive | IN multimer up inactive | TR-FRET interf inactive | IN-LEDGF confirm inactive
COc1cc(OC)c(OC)cc1/C=C/c1ccnc2ccccc12	none
O=C(NN=Cc1ccco1)c1cccnc1	none (no result: Rin1 Abl inh)
COCC(=O)OC1CCn2c1nc1c2C(=O)C(C)=C(NC(C)=O)C1=O (configuration not stated)	TDP2 inh 88.7, LEDGF integ inh 16.2, Rin1 Abl inh 17.8 | Rin1 Abl conf 16.5 | GFP quencher inactive | IN multimer up inactive | TR-FRET interf inactive | IN-LEDGF confirm 58.4
CCN(C(=O)CCc1cn(CC)c2ccccc12)c1ccc(Oc2cccnc2)cc1	none (no result: Rin1 Abl inh)
O=c1cc(-c2ccc(O)cc2)oc2c(O)c(O)c(O)c(O)c12	LEDGF integ inh 41.3, Rin1 Abl inh 36.9 | Rin1 Abl conf 48.2 | GFP quencher 21.6 | IN multimer up 18.6 | TR-FRET interf inactive | IN-LEDGF confirm 92.3
CCCc1nc2nc(C)c(NS(=O)(=O)c3ccc(CC(C)C)cc3)c(=O)n2[nH]1	none
O=C(NCCCO)c1ccc2nc(-c3ccco3)c(-c3ccco3)nc2c1	TDP2 inh 40.4, LEDGF integ inh 53.3, Rin1 Abl inh 11.2 | Rin1 Abl conf inactive | GFP quencher 11.4 | TDP2 inh conf 31.2 | IN multimer up 50.1 | TR-FRET interf inactive | IN-LEDGF confirm 70.2
CC(Nc1cccc2ccccc12)C(=O)N/N=C/c1ccccn1 (configuration not stated)	TDP2 inh 26, LEDGF integ inh 23, Rin1 Abl inh 11 | Rin1 Abl conf inactive | GFP quencher inactive | TDP2 inh conf inactive | IN multimer up inactive | TR-FRET interf inactive | IN-LEDGF confirm inactive
C/C=C(/C)C(=O)Nc1cccc(C2=NOC3(C2)C[C@H](C(N)=O)N(C(=O)c2ccc(Cl)cc2)C3)c1 (some centres not stated)	none
N#Cc1c(-c2ccco2)ccn(Cc2ccc(F)cc2)c1=O	none

High-throughput results as filed in PubChem.
